According to ChEMBL document CHEMBL1147677, “Synthesis and biological evaluation of glycosidase inhibitors: gem-difluoromethylenated nojirimycin analogues” (J Med Chem, 2006):

Columns and labels:
[1] = Inhibition of yeast alpha glucosidase at pH 6.8; design: species or system Saccharomyces cerevisiae
Summary of the method: (§1)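 Nitrophenyl glycoside substrate hydrolysis in 0.1 M sodium phosphate, pH 6.8, 25 °C. Seven cuvettes hold a fixed inhibitor concentration and seven hold none, each across varying substrate levels. The reaction is started with diluted enzyme, and 4- or 2-nitrophenol release is followed at 400 nm for 2 min. Ki = [I]/(KM′/KM − 1) from KM with and without inhibitor.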

[2] = target: T1, Tissue alpha-L-fucosidase (Bos taurus, UniProt Q2KIM0); test: Inhibition of bovine kidney alpha fucosidase at pH 6.8; summary of the method: as §1
T1 sequence (Q2KIM0 whole entry): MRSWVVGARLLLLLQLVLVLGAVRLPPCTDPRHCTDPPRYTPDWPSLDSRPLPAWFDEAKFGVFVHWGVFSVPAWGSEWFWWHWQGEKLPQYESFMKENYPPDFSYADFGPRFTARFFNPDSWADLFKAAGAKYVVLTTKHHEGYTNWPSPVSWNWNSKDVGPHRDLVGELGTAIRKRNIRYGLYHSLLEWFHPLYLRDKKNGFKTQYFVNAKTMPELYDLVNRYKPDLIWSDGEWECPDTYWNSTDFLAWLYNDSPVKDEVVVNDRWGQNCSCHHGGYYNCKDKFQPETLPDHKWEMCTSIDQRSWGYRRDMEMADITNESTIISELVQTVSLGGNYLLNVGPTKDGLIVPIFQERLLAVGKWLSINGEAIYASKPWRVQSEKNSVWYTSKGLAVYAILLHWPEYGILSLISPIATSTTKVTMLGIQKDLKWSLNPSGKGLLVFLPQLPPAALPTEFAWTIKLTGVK

[3] = target: T2, Tissue alpha-L-fucosidase (Homo sapiens, UniProt P04066); test: Inhibition of human placenta alpha fucosidase at pH 6.8; summary of the method: as §1
T2 sequence (P04066 whole entry): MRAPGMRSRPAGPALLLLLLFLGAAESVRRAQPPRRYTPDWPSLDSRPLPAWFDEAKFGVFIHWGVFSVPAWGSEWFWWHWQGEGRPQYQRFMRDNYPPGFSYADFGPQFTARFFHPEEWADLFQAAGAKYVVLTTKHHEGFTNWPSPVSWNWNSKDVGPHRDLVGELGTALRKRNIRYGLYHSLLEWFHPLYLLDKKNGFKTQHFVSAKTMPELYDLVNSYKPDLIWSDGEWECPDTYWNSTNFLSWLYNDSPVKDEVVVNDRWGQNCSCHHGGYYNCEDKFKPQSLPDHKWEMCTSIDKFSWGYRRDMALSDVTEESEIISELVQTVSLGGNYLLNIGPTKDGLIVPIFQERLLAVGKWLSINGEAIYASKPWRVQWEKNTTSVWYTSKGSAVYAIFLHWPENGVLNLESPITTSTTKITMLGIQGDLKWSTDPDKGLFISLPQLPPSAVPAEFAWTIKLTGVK

[4] = target: Alpha-galactosidase (Coffea arabica, UniProt Q5DUH8); test: Inhibition of green coffee beans alpha galactosidase at pH 6.8; summary of the method: as §1
Alpha-galactosidase, sequence (Q5DUH8 whole entry): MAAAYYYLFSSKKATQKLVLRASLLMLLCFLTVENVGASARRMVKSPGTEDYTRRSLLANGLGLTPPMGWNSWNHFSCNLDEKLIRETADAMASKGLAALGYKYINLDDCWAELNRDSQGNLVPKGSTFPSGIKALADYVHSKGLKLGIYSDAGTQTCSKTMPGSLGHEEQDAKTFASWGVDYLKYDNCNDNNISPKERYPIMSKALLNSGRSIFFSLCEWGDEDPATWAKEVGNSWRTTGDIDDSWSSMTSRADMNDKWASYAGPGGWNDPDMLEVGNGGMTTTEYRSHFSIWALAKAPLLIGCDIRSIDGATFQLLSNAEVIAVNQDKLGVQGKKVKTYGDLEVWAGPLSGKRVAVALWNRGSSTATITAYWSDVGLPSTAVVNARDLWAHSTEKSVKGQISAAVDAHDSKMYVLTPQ

[5] = Dissociation constant, pKa of the compound; format: physicochemical

## C[C@@H]1NC[C@@H](O)[C@H](O)C1(F)F
[1]
  Ki: > 1000 µM
[2]
  Ki: 570 µM
[3]
  Ki: 250 µM
[4]
  Ki: > 1000 µM

## C[C@H]1NC[C@H](O)[C@@H](O)C1(F)F
[1]
  Ki: > 1000 µM
[2]
  Ki: > 1000 µM
[3]
  Ki: > 1000 µM
[4]
  Ki: > 1000 µM

## OC[C@H]1NC[C@@H](O)[C@@H](O)C1(F)F
[5]
  pKa: 5.3
